Measured values published in ChEMBL document CHEMBL1122501, “Potential antiatherosclerotic agents. 2. (Aralkylamino)- and (alkylamino) benzoic acid analogues of cetaben” (1983).

Assays:
[1] = system: Rattus norvegicus; experiment: In vivo Triglyceride lowering activity at dose as 0.017 % of the diet; assay type: functional
Method in brief: (§1)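 Male CFE or CD-1 Sprague-Dawley rats, 140-150 g; 8 per control group, 4 per test group. Compound mixed into ground chow (w/w) via MeOH-CHCl3 (1:3) solution, solvent evaporated; controls got solvent-treated chow. Fed ad libitum 5 days, food intake monitored, killed fed and bled. Serum sterols and triglycerides by adapted autoanalyzer methods; mean percent of control, Student's t test.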

[2] = system: Rattus norvegicus; experiment: In vivo Sterol lowering activity at dose as 0.017 % of the diet; assay type: functional; method in brief: as §1
[3] = system: Rattus norvegicus; experiment: In vivo triglyceride lowering activity dosed at 0.10 % of the diet; assay type: functional; method in brief: as §1
[4] = system: Rattus norvegicus; experiment: In vivo Sterol lowering activity at dose as 0.05 % of the diet; assay type: functional; method in brief: as §1
[5] = system: Rattus norvegicus; experiment: In vivo triglyceride lowering activity dosed at 0.05 % of the diet; assay type: functional; method in brief: as §1
[6] = system: Rattus norvegicus; experiment: In vivo sterol lowering activity dosed at 0.10 % of the diet; assay type: functional; method in brief: as §1
[7] = system: Rattus norvegicus; experiment: In vivo Sterol lowering activity at dose as 0.10 % of the diet.; assay type: functional; method in brief: as §1
[8] = biological target: T1, Sterol O-acyltransferase 1 (Rattus norvegicus) (UniProt O70536); experiment: In vitro inhibitory activity against acyl coenzyme A:cholesterol acyltransferase (ACAT); parameters: concentration or dose not given beside the values; conditions: concentration not given here
T1 sequence (whole entry): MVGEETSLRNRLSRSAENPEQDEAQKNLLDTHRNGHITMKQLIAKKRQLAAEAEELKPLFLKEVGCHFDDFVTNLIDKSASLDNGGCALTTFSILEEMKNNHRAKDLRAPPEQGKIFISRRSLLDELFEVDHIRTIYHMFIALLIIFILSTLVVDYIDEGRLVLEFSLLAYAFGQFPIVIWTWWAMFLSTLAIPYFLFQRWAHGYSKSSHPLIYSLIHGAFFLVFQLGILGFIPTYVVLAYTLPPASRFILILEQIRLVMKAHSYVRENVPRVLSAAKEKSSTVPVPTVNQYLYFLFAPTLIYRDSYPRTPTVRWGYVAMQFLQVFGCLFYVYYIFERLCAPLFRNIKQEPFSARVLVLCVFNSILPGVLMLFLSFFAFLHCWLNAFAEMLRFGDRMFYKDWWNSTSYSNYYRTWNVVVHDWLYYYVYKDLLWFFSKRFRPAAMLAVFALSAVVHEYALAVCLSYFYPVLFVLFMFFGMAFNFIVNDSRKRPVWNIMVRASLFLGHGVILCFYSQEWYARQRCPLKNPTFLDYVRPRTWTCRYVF
Method in brief: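 ACAT enzyme from rat adrenal homogenate in 0.2 M KH2PO4 buffer pH 7.4, 1000g 15 min 5 °C supernatant (microsomal fraction). Supernatant + BSA (50 mg/mL) + compound at final 5.2 μg/mL + buffer preincubated 10 min 37 °C; [14C]oleoyl-CoA (0.4 μCi) added, 30 min 37 °C. Lipids extracted, TLC; cholesteryl ester zone counted. Mean % inhibition vs no-compound control; Student's t test.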

[9] = system: Rattus norvegicus; experiment: In vivo Triglyceride lowering activity at dose as 0.025% of the diet.; assay type: functional; method in brief: as §1
[10] = system: Rattus norvegicus; experiment: In vivo triglyceride lowering activity, dosed at 0.10 % of the diet.; assay type: functional; method in brief: as §1
[11] = system: Rattus norvegicus; experiment: In vivo Sterol lowering activity at dose as 0.05 % of the diet.; assay type: functional; method in brief: as §1
[12] = system: Rattus norvegicus; experiment: In vivo Sterol lowering activity at dose as 0.025 % of the diet.; assay type: functional; method in brief: as §1
[13] = system: Rattus norvegicus; experiment: In vivo Triglyceride lowering activity at dose as 0.05 % of the diet.; assay type: functional; method in brief: as §1
[14] = system: Rattus norvegicus; experiment: In vivo Triglyceride lowering activity at dose as 0.025 % of the diet.; assay type: functional; method in brief: as §1
[15] = system: Rattus norvegicus; experiment: In vivo Sterol lowering activity at dose as 0.03 % of the diet.; assay type: functional; method in brief: as §1
[16] = system: Rattus norvegicus; experiment: In vivo triglyceride lowering activity, dosed at 0.01 % of the diet.; assay type: functional; method in brief: as §1
[17] = system: Rattus norvegicus; experiment: In vivo triglyceride lowering activity, dosed at 0.03 % of the diet; assay type: functional; method in brief: as §1
[18] = system: Rattus norvegicus; experiment: In vivo Sterol lowering activity at dose as 0.01 % of the diet..; assay type: functional; method in brief: as §1
[19] = system: Rattus norvegicus; experiment: In vivo Sterol lowering activity at dose as 0.025 % of the diet; assay type: functional; method in brief: as §1
[20] = system: Rattus norvegicus; experiment: In vivo Triglyceride lowering activity at dose as 0.017 % of the diet.; assay type: functional; method in brief: as §1
[21] = system: Rattus norvegicus; experiment: In vivo Triglyceride lowering activity at dose as 0.025% of the diet; assay type: functional; method in brief: as §1

Row | inhibition [8] | Compound | Serum triglycerides, % of control [1] | Diet [2] | serum triglycerides, percent of control [3] | Diet [4] | Diet [5] | serum sterol, percent of control [6] | serum sterol, percent of control [7] | Diet [9] | Diet [10] | Diet [12] | Diet [13] | further results
1 | – | CCCCCCCOc1ccc(CNc2ccc(C(=O)OCC)cc2)cc1 | 88% | 100% | <80% | <86% | <76% | 90% | – | – | – | – | – | –
2 | 56% | CCOC(=O)c1ccc(NCCCCc2cccs2)cc1 | – | – | – | – | – | – | 90% | 89% | 99% | 94% | 96% | Diet [11]: 97%
3 | 69% | CCOC(=O)c1ccc(NCCCCCc2ccccc2)cc1 | – | – | 62% | 85% | 66% | – | 90% | 84% | – | 92% | – | –
4 | 0% | COc1ccccc1CCCNc1ccc(C(=O)O)cc1 | – | – | – | – | – | – | 110% | – | 72% | 102% | 87% | Diet [14]: 100%; Diet [11]: 100%
5 | 28% | CCOC(=O)c1ccc(NCCCc2ccc(N)cc2)cc1 | – | – | 79% | – | – | – | 100% | – | – | – | – | serum sterol level, percent of control [15]: 97%; Diet [16]: 113%; serum triglycerides, percent of control [17]: 70%; Diet [18]: 93%
6 | 26% | O=C(O)c1ccc(NCCCCCc2ccccc2)cc1 | – | – | – | 84% | – | – | 108% | 96% | 89% | 95% | 78% | –
7 | 41% | CCOC(=O)c1ccc(NCCCCCCc2ccccc2)cc1 | – | – | 43% | 84% | 45% | 82% | – | 59% | – | – | – | Diet [19]: 89%
8 | 49% | CCOC(=O)c1ccc(NCCc2cccs2)cc1 | – | 86% | – | – | – | 86% | – | – | 69% | – | 94% | Diet [20]: 81%; Diet [11]: 90%
9 | < 24% | CCCCCCCOc1ccc(CNc2ccc(C(=O)O)cc2)cc1 | 95% | 100% | <72% | <84% | <70% | <84% | – | – | – | – | – | –
10 | < 36% | CCCCCCCCCCCCCOc1ccc(CNc2ccc(C(=O)O)cc2)cc1 | <62% | 100% | <56% | 100% | <65% | 81% | – | – | – | – | – | –
11 | 17% | O=C(O)c1ccc(NCCCCCCc2ccccc2)cc1 | – | – | 40% | 85% | 46% | – | 86% | – | – | – | – | Diet [19]: 83%; Diet [21]: 52%
12 | < 51% | CCCCCCCCCCc1ccc(CNc2ccc(C(=O)O)cc2)cc1 | 100% | 99% | 114% | <88% | 113% | <78% | – | – | – | – | – | –
13 | 19% | CCOC(=O)c1ccc(NCc2ccc(-c3ccccc3)cc2)cc1 | – | – | 52% | 94% | – | – | 94% | – | – | 102% | 76% | Diet [14]: 74%
